For orientation: pIC50 means the IC50 on a negative log10 scale, so that one unit is a factor of ten. A lower pIC50 goes with a high IC50. The term pEC50 denotes the negative decadic logarithm of the EC50, by convention in mol/L. The low end stands for a large EC50, the high end for a small EC50. For orientation: solubility means the dissolved amount per volume that the medium holds. Lower therefore signals a poorly soluble substance.

pEC50, pIC50: −log10 of the molar value.

Data set [1] deals with MDA-MB-468. In words: Growth inhibition in human breast cancer MDA-MB-468 cell line using SRB. It counts as functional, cell-based. An outline of the steps:
(§1)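 Sulforhodamine B growth assay. Plating densities were 6000 (SKBr3), 8000 (MDA-MB-468) or 10,000 (MRC-5) cells/well, attached overnight. Drug, added in triplicate, was 1:1 serially diluted with DMSO or PBS vehicle. Exposure lasted 72 h, then cells were fixed with TCA and stained with 0.4% SRB.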

Data set [2] concerns the target T1, Heat shock protein HSP 90-beta (Homo sapiens, UniProt P08238). In words: Inhibition of Her2 degradation in human breast cancer SKBr3 cell line. The data set is classed as functional, cell-based. An outline of the steps: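 Fixed in cold methanol, blocked, then probed overnight at 4 °C with anti-Her2, then HRP anti-rabbit and ECL luminescence. Normal rabbit IgG background was subtracted.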

The target of data set [3] is T1, Heat shock protein HSP 90-beta. Description: Inhibitory activity against Hsp90 in human breast cancer MDA-MB-468 cell line. The data set is classed as cell-based.
In another data set the test system is SK-BR-3. In words: Growth inhibition in human breast cancer SKBr3 cell line using SRB. It counts as functional, cell-based.
The subject of data set [4] is MDA-MB-468. Description: Antimitotic activity in human breast cancer MDA-MB-468 cell line. The data set is classed as functional, cell-based. In a few lines:
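MDA-MB-468 cells seeded at 8000/well, attached overnight, then exposed to drug or DMSO vehicle for 24 h at 37 °C, 5% CO2. Cells fixed in cold methanol, blocked, then probed with Tg-3 antibody against mitotically phosphorylated nucleolin, followed by HRP anti-mouse IgM and ECL luminescence. IC50 taken as the concentration that doubles luminescence over vehicle.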

Data set [5] deals with T1, Heat shock protein HSP 90-beta. Description: Inhibitory activity against Hsp90 in human breast cancer SKBr3 cell line. The data set is classed as cell-based.
Data set [6] is described as follows: Solubility in water. The data set is classed as physicochemical.
The next data set has as its system MRC5. In words: Cytotoxicity against normal lung fibroblast MRC5 cell line. The data set is classed as functional, cell-based. The conditions noted are these: Homo sapiens. An outline of the steps:
as §1

The target in data set [7] is Heat shock protein HSP 90 (Mus musculus). In words: Binding affinity to Hsp90 in mouse lung tissue.
The target is the same in data set [8]. In words: Binding affinity to Hsp90 in mouse heart tissue.

T1 sequence (P08238 whole entry): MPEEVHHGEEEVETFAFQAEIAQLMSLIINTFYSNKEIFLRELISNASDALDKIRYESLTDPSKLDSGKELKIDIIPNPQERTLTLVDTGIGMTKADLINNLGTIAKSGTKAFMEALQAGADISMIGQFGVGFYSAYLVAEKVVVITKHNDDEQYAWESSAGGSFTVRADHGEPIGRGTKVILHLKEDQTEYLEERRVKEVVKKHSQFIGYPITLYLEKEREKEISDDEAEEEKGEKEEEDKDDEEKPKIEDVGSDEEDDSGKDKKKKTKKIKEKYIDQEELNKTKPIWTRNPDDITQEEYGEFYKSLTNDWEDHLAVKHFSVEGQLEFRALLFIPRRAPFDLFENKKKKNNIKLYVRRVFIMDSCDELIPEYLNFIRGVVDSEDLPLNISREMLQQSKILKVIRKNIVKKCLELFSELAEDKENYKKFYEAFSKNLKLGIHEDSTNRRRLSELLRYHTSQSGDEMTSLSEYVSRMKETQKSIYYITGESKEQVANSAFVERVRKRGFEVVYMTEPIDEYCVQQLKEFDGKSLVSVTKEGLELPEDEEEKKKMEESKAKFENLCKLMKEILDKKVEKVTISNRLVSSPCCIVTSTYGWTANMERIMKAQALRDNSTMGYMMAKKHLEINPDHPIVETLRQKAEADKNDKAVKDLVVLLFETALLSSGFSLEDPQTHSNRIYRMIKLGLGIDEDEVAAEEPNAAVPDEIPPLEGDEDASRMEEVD

For the compound `C#CCCCn1c(Cc2cc(OC)c(OC)cc2Cl)nc2c(N)nc(F)nc21`, the pIC50 in the data set with MDA-MB-468 [1] was 4.56; in data set [2], 4.52; in the data set with SK-BR-3 it was 4.69; in the data set with MDA-MB-468 [4], < 4.30. Also, the pEC50 in data set [3] was 5.35; in data set [5], 5.34.

On to `C#CCCCn1c(Cc2cc3c(cc2I)OCO3)nc2c(N)nc(F)nc21`, for which the pIC50 with MDA-MB-468 [1] is 6.82; in data set [2] it was 7.05; in the data set on SK-BR-3 it was 7.05; in the data set with MDA-MB-468 [4], 6.74. Further, the pEC50 was 7.63 in data set [3] and 7.65 in data set [5].

Regarding `C#CCCCn1c(Cc2cc(OC)c(OC)cc2I)nc2c(N)nc(F)nc21`, the pIC50 (in the data set on MDA-MB-468 [1]; in data set [2]; with SK-BR-3; with MDA-MB-468 [4]) was < 4.30 in each case. In addition, the pEC50 in [3] and in [5] was < 4.82 each time.

On to `CC(C)NCCCn1c(Sc2cc3c(cc2Br)OCO3)nc2c(N)ncnc21`, for which the solubility in data set [6] is > 5000 µg/mL. In addition, the pIC50 in the data set on MDA-MB-468 [1] is 6.57; in the data set on SK-BR-3 it was 6.85; in the data set with MDA-MB-468 [4] it was 6.43.

Take `C#CCCCn1c(Cc2cc3c(cc2Cl)OCO3)nc2c(N)nc(F)nc21`: the pIC50 with MDA-MB-468 [1] is 6.36; in data set [2], 6.52; with SK-BR-3, 6.60; in the data set on MDA-MB-468 [4] it was 6.35. Moreover, the pEC50 in [3] is 7.29; in [5] it was 7.11.

`CC(C)NCCCn1c(Sc2cc3c(cc2I)OCO3)nc2c(N)ncnc21` [PU-H71]: the solubility in data set [6] was > 5000 µg/mL. In addition, the values for the pIC50 with MDA-MB-468 [1], in the data set on MRC5 and in the data set on MDA-MB-468 [4] were 7.24, 6.00 and 7.15, respectively.

`C#CCCCn1c(Sc2cc3c(cc2I)OCO3)nc2c(N)ncnc21`: the pIC50 was 6.77 with MDA-MB-468 [1], 7.00 in data set [2], 7.05 in the data set on SK-BR-3 and 6.74 in the data set with MDA-MB-468 [4]. Further, the pEC50 in data set [3] is 7.96; in data set [5], 7.97.

Turning to `CC(C)NCCCn1c(Cc2cc3c(cc2I)OCO3)nc2c(N)nc(F)nc21`, in data set [6], the solubility is > 5000 µg/mL. The pIC50 in the data set on MDA-MB-468 [1] is 7.05; in data set [2], 7.10; in the data set on SK-BR-3, 7.35; with MRC5, < 5.30; in the data set on MDA-MB-468 [4], 7.00. In addition, the pEC50 in data set [3] is 7.41; in [7], 5.62; in data set [8] it was 5.16; in data set [5] it was 7.30.

Consider `C#CCCCn1c(Cc2cc3c(cc2Br)OCO3)nc2c(N)nc(F)nc21`, for which the pIC50 in the data set with MDA-MB-468 [1] is 6.46; in data set [2] it was 6.68; in the data set on SK-BR-3 it was 6.67; in the data set with MDA-MB-468 [4], 6.51. Further, the results for the pEC50 in [3] and in [5] were 7.52 and 7.25, respectively.

For `C#CCCCn1c(Sc2cc3c(cc2Br)OCO3)nc2c(N)ncnc21`, the results for the pIC50 (with MDA-MB-468 [1]; in data set [2]; with MDA-MB-468 [4]) were 6.25, 6.44 and 6.28, respectively. For the same compound, the figures for the pEC50 in data set [3] and in data set [5] were 7.11 and 7.30, respectively.

Consider `C#CCCCn1c(Cc2cc(OC)c(OC)cc2Br)nc2c(N)nc(F)nc21`, for which the pIC50 in the data set on MDA-MB-468 [1] was < 4.30; in data set [2], < 4.30; in the data set on SK-BR-3, 4.26; with MDA-MB-468 [4], < 4.30. The pEC50 in [3] and in [5] was < 4.82 each time.

The record behind these values is ChEMBL document CHEMBL1148576, “Identification of potent water soluble purine-scaffold inhibitors of the heat shock protein 90” (J Med Chem, 2006).
